According to publication PMC7617399 (Nature microbiology, 2016):
Read-outs that look alike come from different tables or passages of the source.

What was measured:
[1] = target: ORF57-UAP56 interaction (Homo sapiens, UniProt Q13838); assay: Co-immunoprecipitation of ORF57 with UAP56; format: cell-based, KSHV / human; settings: nucleotide added to HEK-293T lysates (1.25 mM or concentration series)
Procedure, shortened: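 1×10^6 HEK-293T transfected with 1 μg ORF57-GFP or GFP plasmid (Lipofectamine), lysed after 24 h on ice for 20 min in modified RIPA (50 mM Tris/HCl, 150 mM NaCl, 1% NP40-alternative, pH 7.6) plus RNase A. Lysate clarified, pre-cleared on protein A for 2 h at 4°C, pulled down on GFP-trap beads with ATP, ADP or ATPγS for 2.5 h at 4°C. Western blot.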

[2] = target: recombinant GST-UAP56 (Homo sapiens, UniProt Q13838); assay: Microscale thermophoresis binding to UAP56; settings: read-out: KD (microscale thermophoresis); FITC-labelled GST-UAP56, 37°C
Procedure, shortened: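 GST-UAP56 FITC-labelled, desalted into 20 mM HEPES pH 7.4 with 2 mM MgCl2, used at 100–500 nM. Titrated with test compound in a 1:1 serial dilution from 4.5 mM, final DMSO 20% (v/v). LED power 10–60%, 37°C. KD fitted in thermophoresis mode. Biological replicates.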

[3] = target: purified recombinant UAP56 (GST-UAP56) (Homo sapiens, UniProt Q13838); assay: UAP56 ATPase assay; format: biochemical
Procedure, shortened: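 2.5 μM GST-UAP56 (E. coli BL-21, glutathione-eluted, buffer-exchanged) with 50 μM yeast tRNA, 35 μM ATP, 2 mM MgCl2, 50 mM KCl, 50 mM Tris/HCl pH 7.6. Screening at 100 μM final compound. IC50 series delivered in DMSO (1% of reaction). 37°C, 30 min, remaining ATP read by Kinase-Glo luminescence. Biological replicates.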

[4] = target: ADP-bound purified recombinant UAP56 (Homo sapiens, UniProt Q13838); assay: ADP displacement assay; format: binding
Procedure, shortened: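 Pre-formed ADP-bound enzyme: 5 μM GST-UAP56 (E. coli BL-21) run with 5 μM ATP for 30 min under ATPase-assay buffer conditions. Leftover ATP depleted with ADP-Glo reagent, then test compound added at rising concentrations and incubated 37°C for 30 min. Freed ADP converted to ATP and read by luminescence. n = 3 biological replicates.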

[5] = test system: HEK-293T cells; assay: MTS cell viability assay, HEK-293T; format: cell-based, human
Procedure, shortened: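 MTS assay: HEK-293T plated at 0.5×10^6 cells/ml 24 h ahead, then given test compound in DMSO (0.1% of volume, also added to controls). Readings normalised to DMSO wells, n = 5. CC50 from four-parameter variable-slope non-linear regression.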

[6] = test system: TREx BCBL1-Rta cells; assay: MTS cell viability assay, TREx BCBL1-Rta; format: cell-based, human; settings: TREx BCBL1-Rta, MTS, mean ± s.e.m.
Procedure, shortened: (§1)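 MTS assay: TREx BCBL1-Rta plated at 1×10^6 cells/ml and treated at once with test compound in DMSO (0.1% of volume, also added to controls). Viability read at 24 and 72 h. Biological replicates.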

[7] = test system: KSHV minor capsid protein (mCP) expression in TREx BCBL1-Rta cells; assay: Viral late protein mCP expression; format: cell-based; settings: for EC50: read-out: EC50 24 h (μM) (mCP expression)
[8] = test system: KSHV viral load in TREx BCBL1-Rta cells; assay: KSHV replication assay; format: cell-based; settings: for EC50: read-out: EC50 72 h (μM) (Viral load)
[9] = test system: KSHV; assay: Infectious KSHV virion production; format: cell-based; settings: 2.5 μM, supernatant 72 h after induction
Procedure, shortened: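 0.8×10^6 TREx BCBL1-Rta cells reactivated with 2 μg/ml doxycycline and treated with test compound or DMSO. Supernatants filtered at 72 h and used 1:1 on 1×10^6 HEK-293T. At 24 h post-infection, TRIzol RNA assayed by qRT-PCR for viral mRNA, normalised to GAPDH, shown as fold change against DMSO.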

[10] = target: hTREX-UAP56 interaction (Homo sapiens, UniProt Q13838); assay: Co-immunoprecipitation of endogenous hTREX with UAP56; format: cell-based; settings: up to 0.5 mM added to the lysate
[11] = test system: ORF57-mediated ORF47 mRNA stabilization and export in HEK-293T cells; assay: Viral mRNA export assay; format: cell-based, KSHV; settings: 2.5 μM, 18 h
Procedure, shortened: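 HEK-293T co-transfected with GFP or ORF57-GFP plus an intronless ORF47 reporter, then exposed to DMSO or test compound for 18 h. RNA taken from whole-cell and cytoplasmic fractions. ORF47 measured by qRT-PCR, normalised to GAPDH, ΔΔCT. n = 3, unpaired t test.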

[12] = test system: ORF57-mediated nuclear retention of cellular bulk mRNA in HEK-293T cells; assay: Fluorescence in situ hybridization of poly; format: cell-based, human; settings: ORF57-GFP expressing HEK-293T, 24 h treatment
Procedure, shortened: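 HEK-293T transfected with GFP or ORF57-GFP for 6 h, then DMSO or test compound for 24 h. Poly(A) RNA detected with 5′ Alexa Fluor 546-labelled oligo dT(70) probe, nuclei stained with DAPI, confocal imaging. Cells showing nuclear mRNA retention counted. 4 independent experiments.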

[13] = test system: TREx BCBL1-Rta cells; assay: Apoptosis assay; format: cell-based, human; settings: 72 h, CCT018159 at 2.5 μM
Procedure, shortened: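 TREx BCBL1-Rta cells exposed to DMSO or test compound for 72 h, washed, then incubated in HEPES buffer with Annexin-V-fluorescein plus propidium iodide to mark apoptotic and necrotic cells. Analysis by flow cytometry. Biological replicates.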

[14] = test system: KSHV latent nuclear antigen (LANA); assay: LANA immunoblotting; format: cell-based; settings: immunoblot, range of concentrations
[15] = test system: HSV-1; assay: Infectious HSV-1 virion production; format: cell-based
[16] = test system: HSV-1; assay: HSV-1 plaque assay after primary infection; format: cell-based; settings: increasing concentrations, HFF cells
Procedure, shortened: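 HFF (2×10^5) infected with HSV-1 at MOI 0.001 for 1 h and washed twice in PBS. Cells then overlaid with plaque agar (growth medium 1:1 with 2% agarose, 37°C) holding test compound or DMSO (0.1% final). Agarose lifted at 96 h, cells fixed 10 min in 4% paraformaldehyde, stained with 0.5% crystal violet, plaques counted by eye. Lysis also imaged directly.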

[17] = test system: HCMV; assay: Infectious HCMV virion production; format: cell-based
[18] = target: HSP90; settings: read-out: Ki (HSP90); reported value; cited from earlier work
[19] = MTS cell viability assay, TREx BCBL1-Rta; format: cell-based, human; settings: human, TREx BCBL1-Rta cells
Procedure, shortened: as §1

[20] = reactivated TREx BCBL1-Rta, 72 h, qPCR, mean ± s.e.m.

ORF57-UAP56 interaction, sequence (P82979 2-210): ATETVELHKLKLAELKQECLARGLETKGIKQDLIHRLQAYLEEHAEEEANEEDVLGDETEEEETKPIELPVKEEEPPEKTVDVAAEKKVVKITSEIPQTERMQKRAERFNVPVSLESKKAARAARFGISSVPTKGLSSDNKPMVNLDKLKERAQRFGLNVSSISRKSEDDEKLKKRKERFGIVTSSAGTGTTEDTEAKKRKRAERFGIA
ORF57-UAP56 interaction, sequence (Q13838 2-428): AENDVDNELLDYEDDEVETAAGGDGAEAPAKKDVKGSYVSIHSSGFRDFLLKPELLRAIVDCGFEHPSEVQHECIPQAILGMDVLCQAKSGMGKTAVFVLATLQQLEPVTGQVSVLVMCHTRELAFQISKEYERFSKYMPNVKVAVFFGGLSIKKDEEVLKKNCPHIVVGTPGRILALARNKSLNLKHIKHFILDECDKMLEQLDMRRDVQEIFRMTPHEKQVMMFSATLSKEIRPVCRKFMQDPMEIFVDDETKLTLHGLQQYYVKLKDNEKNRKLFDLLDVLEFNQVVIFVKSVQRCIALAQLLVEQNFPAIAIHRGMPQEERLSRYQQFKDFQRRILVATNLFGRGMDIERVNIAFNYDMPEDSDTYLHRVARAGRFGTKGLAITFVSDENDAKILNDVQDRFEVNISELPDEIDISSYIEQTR
purified recombinant UAP56 (GST-UAP56), sequence (Q13838 whole entry): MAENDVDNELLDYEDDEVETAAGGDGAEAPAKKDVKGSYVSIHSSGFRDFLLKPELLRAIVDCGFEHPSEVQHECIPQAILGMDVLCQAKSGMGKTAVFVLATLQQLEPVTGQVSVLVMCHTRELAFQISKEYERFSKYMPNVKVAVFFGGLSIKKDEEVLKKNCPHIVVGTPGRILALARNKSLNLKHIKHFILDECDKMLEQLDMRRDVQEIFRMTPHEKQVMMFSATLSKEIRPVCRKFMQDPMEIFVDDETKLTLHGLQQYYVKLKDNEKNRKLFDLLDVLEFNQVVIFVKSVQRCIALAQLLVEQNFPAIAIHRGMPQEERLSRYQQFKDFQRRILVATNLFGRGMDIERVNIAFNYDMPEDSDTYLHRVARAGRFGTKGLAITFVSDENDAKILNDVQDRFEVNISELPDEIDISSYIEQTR
ADP-bound purified recombinant UAP56, sequence (Q13838 whole entry): as above
recombinant GST-UAP56, sequence (Q13838 whole entry): as above
hTREX-UAP56 interaction, sequence (Q13838 2-428): as the sequence (Q13838 2-428) above
hTREX-UAP56 interaction, sequence (P82979 2-210, further chain): as the sequence (P82979 2-210) above

Question: With `Nc1ncnc2c1ncn2[C@@H]1O[C@H](COP(=O)(O)OP(=O)(O)O)[C@@H](O)[C@H]1O` [ADP] as the compound, how does the “effect of nucleotide on ORF57-UAP56/hTREX interaction” value [1] read?
Answer: disrupted

Question: For `Nc1ncnc2c1ncn2[C@@H]1O[C@H](COP(=O)(O)OP(=O)(O)OP(=O)(O)O)[C@@H](O)[C@H]1O` [ATP], which Kd [2] is on record?
Answer: 30.1 ± 4.5 µM

Question: What about the “effect of nucleotide on ORF57-UAP56/hTREX interaction” value [1] of the same compound?
Answer: enhanced

Question: For `Nc1ncnc2c1ncn2[C@@H]1O[C@H](CO[P@](=O)(O)O[P@](=O)(O)O[P@@](=O)(O)S)[C@@H](O)[C@H]1O` [ATPγS, Adenosine 5′-O-(3-thio)triphosphate], which “effect of nucleotide on ORF57-UAP56/hTREX interaction” value [1] is on record?
Answer: significantly inhibited

Question: What does the source list for `CCc1cc(-c2n[nH]c(C)c2-c2ccc3c(c2)OCCO3)c(O)cc1O` [CCT018159]?
Answer: reduction of UAP56 activity ([3]; at 100 μM (compound screening)): > 70%; Kd [2]: 76 ± 3.8 µM; mode of inhibition (ADP displacement) ([4]; ADP-bound UAP56, increasing concentrations): ATP/ADP-competitive inhibitor; IC50 ([4]; read-out: IC50 (ADP displacement)): ~60 µM; non-cytotoxic concentrations [5]: < 15 µM; CC50 ([6]; read-out: CC50 24 h (μM) (Cell viability), 24 h): 21.1 ± 1.6 µM; CC50 ([6]; read-out: CC50 72 h (μM) (Cell viability), 72 h): 16.6 ± 1.1 µM; mCP expression ([7]; at 2.5 μM): marked reduction; concentrations at which mCP inhibition occurred ([7]; immunoblot): 1 to 2.5 µM; EC50 ([7]; reactivated TREx BCBL1-Rta, 24 h, mean ± s.e.m.): 0.6 ± 0.1 µM; potency of antiviral effect relative to IC50 on purified UAP56 ([8]; discussion): 30 fold; concentration of antiviral effect ([8]; discussion, assay not specified): around 2 μM; EC50 [8, 20]: 1.1 ± 0.1 µM; reduction of viral mRNA in re-infected cells versus controls [9]: 80%; effect on hTREX-UAP56 interaction [10]: did not inhibit; effect on ORF57-mediated ORF47 mRNA stabilization and export [11]: abolished; effect on ORF57-mediated nuclear retention of poly(A) RNA [12]: nuclear retention was lost; apoptosis [13]: no increase in apoptosis; LANA degradation [14]: no LANA degradation; reduction in infected cells (HSV-1 re-infection) ([15]; 2.5 μM): 50%; reduction in infected cells (HSV-1 re-infection) ([15]; 5 μM): 95%; cell lysis, plaque size and plaque number [16]: dramatically decreased; reduction of HCMV virion production ([17]; 1 μM): 50%; reduction of HCMV virion production ([17]; 2.5 μM): over 99%; Ki [18]: 1.8 ± 0.3 µM

Question: Which results are given for `CCc1cc(-c2n[nH]c(C)c2-c2ccc(OC)cc2)c(O)cc1O` [Cmpd. 3, 4-Ethyl-6-(4-(4-methoxyphenyl)-3-methyl-1H-pyrazol-5-yl)benzene-1,3-diol]?
Answer: IC50 [3]: 88.7 ± 7.9 µM; CC50 at 24 h [19]: 27.9 ± 2.7 µM; CC50 at 72 h [19]: 14.7 ± 0.5 µM; EC50 ([7]; Human gammaherpesvirus 8, 24 h): 2.4 ± 0.4 µM; EC50 ([8]; Human gammaherpesvirus 8, 72 h): 2.7 ± 0.2 µM

Question: With `CCc1cc(-c2n[nH]c(C(=O)O)c2-c2ccc(OC)cc2)c(O)cc1O` [Cmpd. 4, 3-(5-Ethyl-2,4-dihydroxyphenyl)-4-(4-methoxyphenyl)-1H-pyrazole-5-carboxylic acid] as the compound, how does the IC50 [3] read?
Answer: > 1000 µM

Question: And the CC50 at 24 h [19]?
Answer: ~820 µM

Question: And the CC50 at 72 h [19]?
Answer: > 1000 µM

Question: And the EC50 ([7]; Human gammaherpesvirus 8, 24 h)?
Answer: > 1000 µM

Question: What about the EC50 ([8]; Human gammaherpesvirus 8, 72 h) of the same compound?
Answer: 138 ± 45.2 µM

Question: For `CO[C@H]1/C=C\C=C(/C)C(=O)NC2=CC(=O)C(NCCN(C)C)=C(C[C@@H](C)C[C@H](OC)[C@H](O)[C@@H](C)/C=C(\C)[C@@H]1OC(N)=O)C2=O` [Compound 17-DMAG], which “UAP56 ATPase inhibition” value ([3]; Supplementary Fig. 2a) is on record?
Answer: no UAP56 ATPase inhibition

Question: What about the EC50 [8, 20] of the same compound?
Answer: 0.04 ± 0.01 µM

Question: What about the “effect on ORF57-mediated nuclear retention of poly(A) RNA” value [12] of the same compound?
Answer: failed to relieve

Question: And the apoptosis [13]?
Answer: increased levels of apoptosis and necrosis

Question: And the LANA degradation [14]?
Answer: enhanced
